Sequences and labels used below:
B1: tRNA (parent)
chain: GUUCCGUUGGCGUAAUGGUAACGCGUCUCCCUCCUAAGGAGAAGACUGCGGGUUCGAGUCCCGUACGGAACG

Variants at the floor of the assay were thinned out. A value given as a limit tells only on which side of the number the result lay.

Variants of B1 are the subject of the series. The series is described as follows: yeast fitness relative to wild type (ratio to wild type); higher = fitter; tRNA-Arg(CCU), competitive growth, 37 C, YPD. The method in brief: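 A pool of Saccharomyces cerevisiae strains, each with a tRNA-Arg(CCU) gene variant at the native genomic locus, was competed in YPD at 37°C for 24 hours across six parallel replicates. The variants had been chemically synthesised at a 3% per-site mutation rate over 69 sites, and gene amplicons before and after competition were read by 100-nucleotide paired-end sequencing. Darwinian fitness relative to wild type rested on changes in genotype frequencies. Genotypes required ≥ 100 starting reads, and estimates < 0.5 were set to 0.5.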
Turning to C24U U54G, the yeast fitness stood at 0.577.
The value for C29U G51C was 0.57.
Consider A21G U28A C29U G58A, for which the yeast fitness stood at 0.528.
The value for C33G C49G C55U was not above 0.5.
With U13A A15U C24U A37U G67C the figure was 0.591.
For G12A C33U A36C C62U, the yeast fitness was 0.553.
The value for C29A C46A C49A was not above 0.5; that for C4U A36U G41C C55U U64C was 0.587.
On to U16C G17C C22G, for which the yeast fitness was 0.534.
In the case of U13C C66U, the yeast fitness was 0.932.
Take U32G C46G: the yeast fitness was 0.757.
With A57G A69G A70G the figure was 0.704.
With G50A U64C the figure was 0.966; with C11U A40G G44C U53C C55A A65U, not above 0.5; with G6A G44A A69C, 0.576.
The value for C4G C49U C62U was 0.653.
With C11U U19G C34U G56A, the yeast fitness is not above 0.5.
For U3A G23A U32A, the yeast fitness is not above 0.5.
As for C22A C24G U32C C34U, the yeast fitness is not above 0.5.
With A20G C24G G52C the figure was not above 0.5; with G18C U26A, 0.609; with U26A G68C A69G, 0.572.
Consider A20G C31U C46G, for which the yeast fitness turned out to be 0.649.
Take C22G G25A G41C A57U: the yeast fitness was not above 0.5.
The value for C5G C33A A42G A57G was not above 0.5; that for C4A A70U was 0.879.
The value for C5A C24G A69C was not above 0.5.
The value for C49A A57U was 0.55; that for A37U A65C C66G was not above 0.5; that for A15U C24U A65G was 0.53.
Regarding G12A U19C A21U, the yeast fitness came to 0.905.
On to C11G C24U C55G, for which the yeast fitness was not above 0.5.
The value for U2G C5U U32C C55U was 0.581.
The value for A20U G51A C61G was not above 0.5; that for U2G G17A C24U A36U A37U A70U was not above 0.5; that for U3C C31U A42G U54A was not above 0.5.
The value for G12A C24A A36U A65U was not above 0.5.
On to G12C A43G C61U, for which the yeast fitness was not above 0.5.
The value for C31U A40U U59C was 0.648; that for G10C C29U C31U G63U was not above 0.5; that for C11U U35A G38A C55G was not above 0.5.
With C22U A43C C46A the figure was 0.626.
With G12A A21G G48A A65U the figure was 0.534; with G10C A14C C27A C29G A57C, not above 0.5.
Regarding G6A C11A A36G C61U C66U, the yeast fitness was not above 0.5.
The value for A15U G23A C60G was not above 0.5; that for G6A U54A C62U A65G G68A was 0.548.
Regarding U2A G9A A37C A42C C61G, the yeast fitness is not above 0.5.
With U32A G63A the figure was 0.748; with U3C C4A G23A C31G A40C, not above 0.5.
Turning to C5G A43U C66U A69U, the yeast fitness was not above 0.5.
With U16A U32G C55G the figure was not above 0.5.
Consider C31U C46A A57U C60U, for which the yeast fitness was not above 0.5.
The value for A15U A36U C60G was not above 0.5.
The value for U7A C29A G50C U54C was not above 0.5.
With C4A C27A C62A the figure was not above 0.5.
As to U26A A43U, the yeast fitness was found to be 0.937.
In the case of U3C C11G A21U G56A, the yeast fitness is not above 0.5.
With U59A C60U the figure was 0.74; with C4A A45U C55U A70C, not above 0.5.
With G58A C66U G67U the figure was 0.543.
For C11G G39C G50C, the yeast fitness is 0.545.
With A20U G23A C31U G39A the figure was not above 0.5; with A43U A65G, 1.01; with C11A C30G C31U U32C G52A U59C, not above 0.5.
With C4U U53G the figure was 0.558; with C4G C30A G50U C66U, not above 0.5.
With U7G U13A the figure was 0.898; with A43G C60G, 0.734; with C34A G38A, 0.699.
For the variant C22G G58A, the yeast fitness was determined as 1.07.
As to C11U A40G U47G, the yeast fitness is not above 0.5.
The value for C24G C66G G68C was not above 0.5; that for C27U G48A was 1.1; that for U2G C30U C46A was 0.692.
With C11G U59C the figure was 0.589; with G9C A14U G48C U64G, not above 0.5; with C5A G18C U35G A57C U64A, not above 0.5.
On to C29U A40U G41C, for which the yeast fitness was not above 0.5.
The value for A14U U53C was 0.613; that for A21C C46G C49G G56A was 0.528.
With C4A C11U A21U G23A the figure was not above 0.5.
With C46G G51A G52A the figure was 0.566; with C30G A42U, 0.666; with U26A C30A C34A G48C A70U, not above 0.5.
As for C29U U59G, the yeast fitness was found to be 0.83.
Regarding U19C G48A C62A, the yeast fitness was 0.91.
Take U2G G12A A14G: the yeast fitness is 0.561.
With C4G G25A G51A, the yeast fitness is not above 0.5.
For A20G C34G, the yeast fitness was found to be 0.68.
The value for G10C A14U G38C was 0.736.
With A36C G38C A45G G50C the figure was not above 0.5; with C5U U19C C24A U28A, not above 0.5.
Regarding G9C A14G U16G G23A C33A G44A, the yeast fitness is not above 0.5.
With G6C U13C C24G C34U U53C C55G C62A the figure was not above 0.5; with G9A A43U, 1.08.
Take C5G G51C U54A A69U: the yeast fitness came out at 0.562.
With C11A C46U U64C the figure was not above 0.5; with A42U A57U C61U, not above 0.5; with A14C G39C C60U, not above 0.5.
The value for G23C C55G was not above 0.5; that for U13C C31A C49G C61G was not above 0.5; that for C11G C34U C55G was 0.689.
The value for C4G A20U C46U was 0.614; that for A21U C31A G39C C66U was not above 0.5.
Turning to C11G U16C C27G C61U, the yeast fitness came out at 0.545.
On to A20C U59C A69C, for which the yeast fitness turned out to be 0.705.
Take U7G U19A C22G C24G A40G C55G G68C: the yeast fitness was not above 0.5.
The value for C11A G23A G63C was 0.551; that for U8C G50A A70U was 0.736.
The value for A14U G38C C46A was 0.551; that for A14C C22G G67A was not above 0.5.
Regarding U3C A43C A65U, the yeast fitness is 0.604.
The value for C24U U32G A40U U64G A65G was not above 0.5; that for U3A C27G U28G A36U A45U C49G was 0.662; that for C33G A70U was 0.714.
The value for U19A U28A C31G A43G A45G was not above 0.5; that for A36U G48A G50U A57U was not above 0.5; that for G10C A43U G63C C66A was not above 0.5.
The value for C5U C24A U26C A40G G56A was not above 0.5; that for C5G U13G C29U A40G G68A A70C was not above 0.5.
Take U35C A45C: the yeast fitness stood at 0.862.
With C4U G12C U26G C55U A69C the figure was 0.504; with C11U C46G C61U, 0.596.
With C4U C22U C55G the figure was not above 0.5; with A21G C27A, 0.757; with C31U A70C, 1.05.
The value for G18C C24G A45G C55G was 0.693; that for G41A C61U was 0.786; that for G9C C11U G18C C31A A57G was not above 0.5.
With U8A G68C, the yeast fitness came out at 0.661.
The value for G6A A14G U35C A36G A45U was not above 0.5; that for G25A C34A A36C was 0.587; that for U13A A15G C66U was 0.644.
Turning to C31G A37C C60U, the yeast fitness is not above 0.5.
Regarding U54G G63C, the yeast fitness was not above 0.5.
With U13A A14G C66U G68C the figure was not above 0.5.
With C22G G44C C55U the figure was 0.564; with A45G U53G C66U A69U, not above 0.5; with C46U G48C, 0.951.
As for C34G A57C, the yeast fitness was not above 0.5.
With U7G U26C C49G the figure was not above 0.5; with C11U A42C C49U, 0.734.
The value for C5U A15G A20U A42G G63C was 0.65; that for G9U C22U was 0.715; that for C5U C11A A21G A70G was not above 0.5.
The value for G12A U35G G58A G68A was not above 0.5; that for C5U C22U C33U C49U C62G was not above 0.5.
Consider U26A C31U A57G, for which the yeast fitness was found to be 0.742.
The value for C4G G25C was 0.982; that for C27G G58C U59C G63A was not above 0.5; that for U13C G23A was 0.759.
The value for U3C G38A A45C was not above 0.5; that for G23C C29G A43U G50A A65C was 0.542; that for C5G A20G A65U was 0.652.
The value for C5G G17C G23C A57C was not above 0.5; that for C4A A15G G17A C33U G39C C55A G67C was not above 0.5; that for C27U U53C G63A was not above 0.5.
On to U28A C30G A36C, for which the yeast fitness was not above 0.5.
The value for C4G C11G C55U was not above 0.5; that for U7G A70U was 1.01; that for A42G C46G C49U was 0.744.
With U8C U47C U59A A70G the figure was not above 0.5.
The value for U3G C55U was 0.784; that for C5U A15C G23C was not above 0.5; that for U8A U32G A37G was not above 0.5.
With C5G U35C G44C C62A G68C A69U, the yeast fitness was not above 0.5.
